Assay results gathered from unrelated publications.
Protocols differ between the studies behind these lines.
murD: UDP-N-acetylmuramoylalanine--D-glutamate ligase (murD, Escherichia coli K-12, UniProt P14900)
SLC47A2: Multidrug and toxin extrusion protein 2 (SLC47A2, Homo sapiens, UniProt Q86VL8)
PDE8A: High affinity cAMP-specific and IBMX-insensitive 3',5'-cyclic phosphodiesterase 8A (PDE8A, Homo sapiens, UniProt O60658)
KAT2B: Histone acetyltransferase KAT2B (KAT2B, Homo sapiens, UniProt Q92831)
PTPN7: Tyrosine-protein phosphatase non-receptor type 7 (PTPN7, Homo sapiens, UniProt P35236)
YES1: Tyrosine-protein kinase Yes (YES1, Homo sapiens, UniProt P07947)
BCKDK: Branched-chain alpha-ketoacid dehydrogenase kinase (BCKDK, Homo sapiens, UniProt O14874)
OPRM1: Mu-type opioid receptor (OPRM1, Homo sapiens, UniProt P35372)
ALOX5: Polyunsaturated fatty acid 5-lipoxygenase (ALOX5, Homo sapiens, UniProt P09917)

The IC50 of `O=C(Nc1ccccc1C=NNS(=O)(=O)c1ccc2ccccc2c1)c1cc([N+](=O)[O-])cc([N+](=O)[O-])c1` is reported as 49 µM (murD; enzyme activity, inhibitor, absorbance).
`C[C@@H]1CCO[C@H]2Cn3cc(C(=O)NCc4ccc(F)cc4F)c(=O)c(O)c3C(=O)N12` has an IC50 of 24.8 µM (SLC47A2; transporter uptake, inhibitor, radiometric; HEK293; 5 min, pH 8.5).
`O=C1NC(=O)/C(=C/c2ccc(OCCNc3nc4c(cnn4C4CCCC4)c(=O)[nH]3)c(F)c2)S1` has an IC50 of 0.199 µM (PDE8A; enzyme activity, inhibitor).
`O=c1cc(-c2ccc(O)c(O)c2)oc2cc(O)cc(O)c12` gave an IC50 of 6.91 µM (Histone deacetylase 8 (HDAC8, Homo sapiens, UniProt Q9BY41); enzyme activity, inhibitor).
The IC50 of `CCCCCCCc1ccc(CCc2cccc(O)c2C(=O)O)cc1` is reported as over 200 µM (KAT2B; enzyme activity, inhibitor, radiometric).
With `Cc1ccc(C(=O)Nc2ccc(S(=O)(=O)O)c3cc(S(=O)(=O)O)cc(S(=O)(=O)O)c23)cc1NC(=O)c1cccc(NC(=O)Nc2cccc(C(=O)Nc3cc(C(=O)Nc4ccc(S(=O)(=O)O)c5cc(S(=O)(=O)O)cc(S(=O)(=O)O)c45)ccc3C)c2)c1` the IC50 was 30 µM (PTPN7; enzyme activity, inhibitor, fluorescence).
`COc1ccc(S(=O)(=O)ON=C2C=C(C)C(=O)C(C)=C2)cc1` gave an IC50 of 34.7 µM (KAT2B; enzyme activity, inhibitor, radiometric).
`CC/C=C\C/C=C\C/C=C\C/C=C\C/C=C\CCCC(=O)O` gave an IC50 of 23.9 µM (DNA polymerase subunit gamma-1 (POLG, Homo sapiens, UniProt P54098); enzyme activity, inhibitor).
With `CN1CCN(c2ccc(Nc3ncc4cc(C#N)c(=O)n(C5CCCC5)c4n3)cc2)CC1` the IC50 was 0.123 µM (TGF-beta receptor type-2 (TGFBR2, Homo sapiens, UniProt P37173); enzyme activity, inhibitor).
For `CSc1ccc(/C=C2/C(C)=C(CC(=O)O)c3cc(F)ccc32)cc1`, the IC50 was over 100 µM (PDE8A; enzyme activity, inhibitor).
`NC(=O)c1ccc[n+]([C@@H]2O[C@H](COP(=O)([O-])OP(=O)(O)OC[C@H]3O[C@@H](n4cnc5c(N)ncnc54)[C@H](O)[C@@H]3O)[C@@H](O)[C@H]2O)c1` gave an IC50 of 456 µM (Protein mono-ADP-ribosyltransferase PARP10 (PARP10, Homo sapiens, UniProt Q53GL7); enzyme activity, inhibitor).
`Cc1cnc(-c2ccc(-c3ccc(NC(=O)Nc4c(F)cc(F)cc4F)cc3F)c3c2C(=O)NC3)[nH]1` has an IC50 of 0.0045 µM (YES1; enzyme activity, inhibitor).
`CC(C)=CCC[C@@]1(C)C(CC[C@H]2[C@]3(C)CC[C@H](O)C(C)(C)O[C@H]3CC[C@@]2(C)O)=C(C)CC[C@H]1O` has an IC50 of 20 to 50 µM (ATP-dependent translocase ABCB1 (ABCB1, Homo sapiens, UniProt P08183); transporter efflux, inhibitor, fluorescence; KB-V1; 10 min).
`CCCC[C@@H](C(=O)N[C@@H](CC(=O)O)C(=O)N(C)[C@@H](Cc1ccccc1)C(N)=O)N(C)C(=O)[C@H](Cc1c[nH]c2ccccc12)NC(=O)CNC(=O)[C@H](Cc1ccc(O)cc1)NC(=O)[C@H](C)NC(=O)[C@@H](CCC(=O)O)NC(=O)CN1CCN(CC(=O)O)CCN(CC(=O)O)CCN(CC(=O)O)CC1` gave an IC50 of 0.00453 µM (Gastrin/cholecystokinin type B receptor (Rattus norvegicus, UniProt P30553); ligand displacement, radioligand).
`CCCCC1=NC2(CCCC2)C(=O)N1Cc1ccc(-c2ccccc2-c2nnn[nH]2)cc1` gave an IC50 of 32.9 µM (BCKDK; enzyme activity, inhibitor).
For `CN(C)CCC=C1c2ccccc2CCc2ccccc21`, the IC50 was over 500 µM (SLC47A2; transporter uptake, inhibitor, radiometric; HEK293; 5 min).
The IC50 of `O=[N+]([O-])c1ccc(S(=O)(=O)Oc2ccccc2C=NNS(=O)(=O)c2ccc3ccccc3c2)cc1` is reported as 74 µM (murD; enzyme activity, inhibitor, absorbance).
For `CCCCc1nc(Cl)c(CO)n1Cc1ccc(-c2ccccc2-c2nn[nH]n2)cc1`, the IC50 was 19.8 µM (BCKDK; enzyme activity, inhibitor).
`C=CC(=O)Nc1cc(Nc2nccc(Nc3cc(Cl)c(F)cc3C(C)(C)O)n2)c(OC)cc1N1CC[C@@H](N(C)C)C1` has an IC50 of 2.9 µM (YES1; enzyme activity, inhibitor; with preincubation).
For `CCCC[C@H](NC(=O)[C@H](C)c1c(C)[nH]c2ccc(O)cc12)c1ncc(-c2cc3ccccc3nc2OC)[nH]1`, the IC50 was 4.61 µM (OPRM1; cell-free assay).
`CC[C@H](C)[C@H](NC(C)=O)C(=O)N[C@@H](CCC(=O)O)C(=O)N[C@H](C(=O)N[C@H](C=O)CC(=O)O)[C@@H](C)O` gave an IC50 of 0.00644 µM (Caspase-5 (CASP5, Homo sapiens, UniProt P51878); enzyme activity, inhibitor).
The IC50 of `CCCCc1nc(C)c(CC(=S)N(C)C)c(=O)n1Cc1ccc(-c2ccccc2-c2nnn[nH]2)cc1` is reported as 51.9 µM (BCKDK; enzyme activity, inhibitor).
`CCOCc1nc(O)c(-c2nnc(Cc3ccc(Cl)cn3)o2)c(O)c1-c1c(OC)cccc1OC` has an IC50 of over 30 µM (OPRM1; ligand displacement, radioligand).
With `C=C(C)[C@@H]1CCC(C)=C[C@H]1c1c(O)cc(CCCCC)cc1O` the IC50 was 4.3 µM (ALOX5; enzyme activity, inhibitor).
The IC50 of `CNC(=O)c1cc2c(Oc3ccc(NC(=O)C4(C(=O)Nc5ccc(F)cc5)CC4)cc3)ccnc2cc1OC` is reported as 0.034 µM (Ephrin type-A receptor 8 (EPHA8, Homo sapiens, UniProt P29322); enzyme activity, inhibitor, radiometric).
The IC50 of `CCCCc1ncc(/C=C(\Cc2cccs2)C(=O)O)n1Cc1ccc(C(=O)O)cc1` is reported as 76.4 µM (BCKDK; enzyme activity, inhibitor).
The IC50 of `CCCCCc1cc(O)c(C/C=C(\C)CCC=C(C)C)c(O)c1` is reported as 0.7 µM (ALOX5; enzyme activity, inhibitor).
For `Cc1ccc(-c2cc(-c3ccc(-c4ccc(C(=O)O)cc4)[nH]3)nc3c(C(C)C)cccc23)cc1`, the IC50 was over 3.3 µM (Retinoic acid receptor beta (RARB, Homo sapiens, UniProt P10826); reporter gene, antagonist).
`C=C(C)[C@@H]1CCC(C)=C[C@H]1c1c(O)cc(CCC)cc1O` gave an IC50 of 4.9 µM (ALOX5; enzyme activity, inhibitor).
`CCn1ncc2c1-c1cnc(N)c(c1)O[C@H](C)c1cc(F)ccc1-c1nn(C)nc1C2` has an IC50 of 0.116 µM (Ephrin type-A receptor 6 (EPHA6, Homo sapiens, UniProt Q9UF33); enzyme activity, inhibitor, radiometric).
The IC50 of `O=C(NO)c1ccc(NC(=O)C2(c3ccc(F)cc3)CCCC2)c(F)c1` is reported as 0.204 µM (Histone deacetylase 1 (HDAC1, Homo sapiens, UniProt Q13547); enzyme activity, inhibitor).
`CN[C@H]1CC[C@@H](c2ccc(Cl)c(Cl)c2)c2ccccc21` has an IC50 of 110 µM (PTPN7; enzyme activity, inhibitor, fluorescence).
With `O=C(Nc1ccc(C=NNS(=O)(=O)c2ccc3ccccc3c2)cc1)c1ccccc1Br` the IC50 was 55 µM (murD; enzyme activity, inhibitor, absorbance).
With `COc1cc(C[C@H]2C(=O)OC[C@@H]2Cc2ccc(OC)c(OC)c2)ccc1O` the IC50 was over 20 µM (PDE8A; enzyme activity, inhibitor).
